These results are taken from paper PMC6364161 (Journal of Veterinary Research, 2018).

The test system of data set [1] is BALB/3T3 cells. Briefly: MTT reduction assay, BALB/3T3 cells. The format is cell-based, Mouse. The settings on record: for cell viability at low doses / cell viability: MTT; for cell viability at low doses: BALB/3T3, 100 and 200 μM; for cell viability: BALB/3T3, 100 to 1,400 μM, 24 h, compared to control. In short, it runs like this: (§1)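 Cells were plated at 2 × 10^5 cells/mL and cultured 24 h: BALB/3T3 in DMEM with 10% heat-inactivated calf serum, HepG2 in EMEM with 10% heat-inactivated FBS. Medium was then replaced with test compound at 100–1,400 μM, diluted from a 10 mM PBS stock, for 24 h. MTT reduction was read spectrophotometrically as viability relative to untreated control (100%), and IC50 was taken from the dose-response curve. Six independent experiments, triplicate wells.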

For data set [2], the system named is HepG2 cells. Briefly: MTT reduction assay, HepG2 cells. Format: cell-based, human. The settings on record: for IC50: MTT assay, HepG2, 24 h incubation; for cell viability at low doses / cell viability: MTT; for cell viability at low doses: HepG2, 100 and 200 μM; for cell viability: HepG2, 100 to 1,400 μM, 24 h, compared to control. In short, it runs like this: as §1

The test system of data set [3] is BALB/3T3 cells. The data set is described as follows: LDH release assay, BALB/3T3 cells. The format is cell-based, Mouse. The settings on record: for IC50: LDH leakage assay, BALB/3T3, 24 h incubation; for LDH leakage (membrane integrity): LDH release, BALB/3T3, 100 to 1,400 μM, 24 h. Summed up:
(§2)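 Test compounds (10 mM stock in PBS) were diluted in complete medium: DMEM plus 10% heat-inactivated calf serum for BALB/3T3 cells, EMEM plus 10% heat-inactivated FBS for HepG2 cells. Cells were seeded at 2 × 10^5 cells/mL, grown 24 h, then exposed to 100–1,400 μM for 24 h at 37 °C, 5% CO2. Released LDH was taken as a percentage of total LDH absorbance, and IC50 was read from the dose-response curve. Six independent experiments, three wells each.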

For data set [4], the system named is HepG2 cells. The data set is described as follows: LDH release assay, HepG2 cells. The format is cell-based, human. Particulars: for IC50: LDH leakage assay, HepG2, 24 h incubation; for LDH leakage (membrane integrity): LDH release, HepG2, 100 to 1,400 μM, 24 h. In short, it runs like this:
as §2

The subject of data set [5] is BALB/3T3 cells. Briefly: Neutral red uptake assay, BALB/3T3 cells. The format is cell-based, Mouse. Particulars: NRU; for cell viability at low doses: BALB/3T3, 100, 200, and 400 μM; for cell viability: BALB/3T3, 100 to 1,400 μM, 24 h. In short, it runs like this:
(§3)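 Neutral red uptake, a measure of lysosomal activity. BALB/3T3 cells were grown in DMEM with 10% heat-inactivated calf serum and HepG2 cells in EMEM with 10% heat-inactivated FBS, both seeded at 2 × 10^5 cells/mL for 24 h. Cells were then exposed for 24 h to test compound at 100–1,400 μM, diluted in medium from a 10 mM PBS stock. Viability was measured spectrophotometrically against control cells, and IC50 was read from the dose-response curve. Six independent experiments, three wells per treatment.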

For data set [6], the system named is HepG2 cells. Briefly: Neutral red uptake assay, HepG2 cells. Format: cell-based, human. The settings on record: for cell viability at low doses / cell viability: NRU; for cell viability at low doses: HepG2, 100, 200, and 400 μM; for cell viability: HepG2, 100 to 1,400 μM, 24 h. In short, it runs like this: as §3
The test system of data set [7] is HK-2 cells. Particulars: MTT assay, 480 μM; cited from earlier work.

As for `[Cl][Ni][Cl]` [Nickel chloride, NiCl2], the IC50 in data set [1] (MTT assay, BALB/3T3, 24 h incubation) turned out to be 700 µM; in data set [2] it was 400 µM; in data set [3], 300 µM; in data set [4] it was 800 µM. Further, the “cell viability at low doses” value in data set [1], in data set [2], in data set [5] and in data set [6] was “increased” in each case. For the same compound, the cell viability entry in data set [1], in data set [2], in data set [5] and in data set [6] was “significantly decreased in a concentration-dependent manner” each time. Further, the “LDH leakage (membrane integrity)” value in data set [3] and in data set [4] was “increasingly significant LDH leakage” throughout.

Consider `CC(=O)[O-].CC(=O)[O-].[Ni+2]` [Ni (II) acetate], for which, in data set [7], the cell viability result is reported as “less than 50%”.

`O.O.O.O.O.O.[Cl-].[Cl-].[Cl-].[Fe+3]` [Iron chloride, FeCl3 × 6H2O]: the “cell viability at low doses” value in data set [1], in data set [2], in data set [5] and in data set [6] was “increased” each time. Moreover, the cell viability entry in data set [1], in data set [2], in data set [5] and in data set [6] was “significantly decreased in a concentration-dependent manner” in each case. For the same compound, the “LDH leakage (membrane integrity)” value in data set [3] and in data set [4] was “increasingly significant LDH leakage” in each case.

Consider `[Cl-].[Cl-].[Cl-].[Fe+3]` [Iron chloride, FeCl3 × 6H2O], for which the IC50 was determined as 1300 µM in data set [2]; 550 µM in data set [3]; 900 µM in data set [4]; 1200 µM in data set [6] (NRU assay, HepG2, 24 h incubation).
